Reference: ChEMBL document CHEMBL4680199, “Synthesis and in vitro evaluation of new 5-substituted 6-nitroimidazooxazoles as antikinetoplastid agents” (Eur J Med Chem, 2020)

Columns and labels:
[1] = Cytotoxicity against CHO cells assessed as reduction in cell viability after 24 hrs by MTT assay; format: cell-based, Cricetulus griseus; settings: chinese hamster
How it was run: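 Cells in complete RPMI (10% FCS, L-glutamine, penicillin/streptomycin) were allowed to adhere for 24 h at 37 °C in 5% CO₂. Compounds in DMSO (final <0.5% v/v) were then added in duplicate for 24 h. MTT (0.5 mg/mL in FCS-free medium) was applied for 2 h, formazan was dissolved in DMSO, and A570 was read with 630 nm reference. Viability is % of untreated cells; CC50 by non-linear regression; mean of three experiments.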

Leishmania donovani = assay: Antileishmanial activity against Leishmania donovani MHOM/IN/00/DEVI promastigotes measured after 72 hrs by MTT assay; format: functional, organism-based
How it was run: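 Log-phase promastigotes were grown in Schneider's medium with 20% FCS, 2 mM L-glutamine and penicillin/streptomycin, and seeded at 10⁶ parasites/mL. Compounds in DMSO (final <0.5% v/v) were tested in duplicate for 72 h at 27 °C. MTT was added for 4 h, the reaction was stopped with 50% isopropanol/10% SDS, and A570 was read. IC50 relative to control was fitted by non-linear regression; mean of ≥3 independent experiments.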

[2] = Selectivity index, ratio of CC50 for CHO cells to IC50 for antileishmanial activity against Leishmania donovani MHOM/IN/00/DEVI promastigotes; format: toxicity; settings: hamster, read-out: Ratio CC50/IC50
How it was run: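 SI = CHO CC50 / promastigote IC50. Promastigotes: log-phase, Schneider's + 20% FCS, 10⁶/mL, DMSO <0.5% final, 72 h at 27 °C, MTT 4 h, A570, ≥3 experiments. CHO: complete RPMI + 10% FCS, 24 h attachment, 24 h exposure at 37 °C, MTT 0.5 mg/mL 2 h, A570/630, three experiments. Both values from non-linear regression of dose-response curves.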

Trypanosoma cruzi = assay: Antitrypanosomal activity against Trypanosoma cruzi CL amastigotes overexpressing tdTomato red fluorescent protein infected in gamma-irradiated African green monkey Vero cells assessed as reduction in parasite growth measured 3 days post-infection by fluorescence assay; format: functional, organism-based; settings: light or radiation study, 72 h
[3] = Selectivity index, ratio of CC50 for CHO cells to IC50 for antitrypanosomal activity against Trypanosoma cruzi CL amastigotes overexpressing tdTomato red fluorescent protein infected in gamma-irradiated African green monkey Vero cells; format: toxicity; settings: Chinese hamster, read-out: Ratio CC50/IC50
How it was run: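 SI = CHO CC50 / T. cruzi IC50. CHO cells: complete RPMI + 10% FCS, 24 h attachment, then 24 h compound exposure at 37 °C, 5% CO₂, DMSO <0.5% final, in duplicate. MTT 0.5 mg/mL for 2 h, read at A570/630, three experiments. Parasites were tdTomato-labelled trypomastigotes. Both values from non-linear regression of dose-response curves.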

CC1Cn2cc([N+](=O)[O-])nc2O1 (centres undefined)
CC50 at 24 h [1]: > 500 µM
IC50 (Leishmania donovani): 0.1 µM
selectivity ratio [2]: > 5000
IC50 (Trypanosoma cruzi): > 10 µM

CC1Cn2c(nc([N+](=O)[O-])c2C#Cc2ccc(CO)cc2)O1 (centres undefined)
CC50 at 24 h [1]: 8.77 µM
IC50 (Leishmania donovani): 4.11 µM
selectivity ratio [2]: 2.1
IC50 (Trypanosoma cruzi): 1.61 µM
selectivity ratio [3]: 5.4

Cc1ccc(-c2c([N+](=O)[O-])nc3n2CC(C)O3)s1 (centres undefined)
CC50 at 24 h [1]: > 125 µM
IC50 (Leishmania donovani): > 10 µM
IC50 (Trypanosoma cruzi): > 10 µM

CC1Cn2c(nc([N+](=O)[O-])c2-c2ccc(C=O)cc2)O1 (centres undefined)
CC50 at 24 h [1]: 255 µM
IC50 (Leishmania donovani): > 10 µM
IC50 (Trypanosoma cruzi): > 10 µM

CC1Cn2c(nc([N+](=O)[O-])c2Br)O1 (centres undefined)
CC50 at 24 h [1]: 9.19 µM
IC50 (Leishmania donovani): 6.71 µM
selectivity ratio [2]: 1.4
IC50 (Trypanosoma cruzi): > 10 µM

CC1Cn2c(nc([N+](=O)[O-])c2-c2ccc(Cl)cc2)O1 (centres undefined)
CC50 at 24 h [1]: > 250 µM
IC50 (Leishmania donovani): > 10 µM
IC50 (Trypanosoma cruzi): > 10 µM

COc1cc(-c2c([N+](=O)[O-])nc3n2CC(C)O3)cc(OC)c1OC (centres undefined)
CC50 at 24 h [1]: > 125 µM
IC50 (Leishmania donovani): > 10 µM
IC50 (Trypanosoma cruzi): > 10 µM

CC1Cn2c(nc([N+](=O)[O-])c2C#Cc2cccc(N)c2)O1 (centres undefined)
CC50 at 24 h [1]: 18.1 µM
IC50 (Leishmania donovani): 3.49 µM
selectivity ratio [2]: 5.2
IC50 (Trypanosoma cruzi): 3.63 µM
selectivity ratio [3]: 5

CC1Cn2c(nc([N+](=O)[O-])c2C#Cc2ccccc2)O1 (centres undefined)
CC50 at 24 h [1]: 3.54 µM
IC50 (Leishmania donovani): 2.08 µM
selectivity ratio [2]: 1.7
IC50 (Trypanosoma cruzi): 1.46 µM
selectivity ratio [3]: 2.4

COc1cccc(C#Cc2c([N+](=O)[O-])nc3n2CC(C)O3)c1 (centres undefined)
CC50 at 24 h [1]: 12.9 µM
IC50 (Leishmania donovani): 1.58 µM
selectivity ratio [2]: 8.1
IC50 (Trypanosoma cruzi): 0.92 µM
selectivity ratio [3]: 14

CC1Cn2c(nc([N+](=O)[O-])c2C#Cc2ccc(C(C)(C)C)cc2)O1 (centres undefined)
CC50 at 24 h [1]: 6.62 µM
IC50 (Leishmania donovani): 0.61 µM
selectivity ratio [2]: 10.8
IC50 (Trypanosoma cruzi): 2.86 µM
selectivity ratio [3]: 2.3

Cc1ccc(C#Cc2c([N+](=O)[O-])nc3n2CC(C)O3)cc1 (centres undefined)
CC50 at 24 h [1]: 5.47 µM
IC50 (Leishmania donovani): 1.66 µM
selectivity ratio [2]: 3.3
IC50 (Trypanosoma cruzi): 2.18 µM
selectivity ratio [3]: 2.5

CC1Cn2c(nc([N+](=O)[O-])c2-c2ccc(OC(F)(F)F)cc2)O1 (centres undefined)
CC50 at 24 h [1]: > 125 µM
IC50 (Leishmania donovani): > 10 µM
IC50 (Trypanosoma cruzi): > 10 µM

CC1Cn2c(nc([N+](=O)[O-])c2-c2cccc(C(F)(F)F)c2)O1 (centres undefined)
CC50 at 24 h [1]: > 250 µM
IC50 (Leishmania donovani): > 10 µM
IC50 (Trypanosoma cruzi): > 10 µM

CC1Cn2c(nc([N+](=O)[O-])c2C#CC2CC2)O1 (centres undefined)
CC50 at 24 h [1]: 6.45 µM
IC50 (Leishmania donovani): 4.59 µM
selectivity ratio [2]: 1.4
IC50 (Trypanosoma cruzi): 4.1 µM
selectivity ratio [3]: 1.6

Cc1ccc(-c2c([N+](=O)[O-])nc3n2CC(C)O3)cc1 (centres undefined)
CC50 at 24 h [1]: > 250 µM
IC50 (Leishmania donovani): > 10 µM
IC50 (Trypanosoma cruzi): > 10 µM

CC1Cn2c(nc([N+](=O)[O-])c2-c2cccc(C#N)c2)O1 (centres undefined)
CC50 at 24 h [1]: > 500 µM
IC50 (Leishmania donovani): > 10 µM
IC50 (Trypanosoma cruzi): > 10 µM

CC1Cn2c(nc([N+](=O)[O-])c2-c2ccc(CO)cc2)O1 (centres undefined)
CC50 at 24 h [1]: > 500 µM
IC50 (Leishmania donovani): > 10 µM
IC50 (Trypanosoma cruzi): > 10 µM

CC1Cn2c(nc([N+](=O)[O-])c2-c2ccccc2)O1 (centres undefined)
CC50 at 24 h [1]: > 500 µM
IC50 (Leishmania donovani): > 10 µM
IC50 (Trypanosoma cruzi): > 10 µM

CCCOc1ccc(-c2c([N+](=O)[O-])nc3n2CC(C)O3)cc1 (centres undefined)
CC50 at 24 h [1]: > 125 µM
IC50 (Leishmania donovani): > 10 µM
IC50 (Trypanosoma cruzi): > 10 µM

C[C@@H]1[C@H](O)[C@@H](C)/C=C/C=C/C=C/C=C/C=C/C=C/C=C/[C@H](O[C@@H]2O[C@H](C)[C@@H](O)[C@H](N)[C@@H]2O)C[C@@H]2O[C@](O)(C[C@@H](O)C[C@@H](O)[C@H](O)CC[C@@H](O)C[C@@H](O)CC(=O)O[C@H]1C)C[C@H](O)[C@H]2C(=O)O [AMPHOTERICIN B]
IC50 (Leishmania donovani): 0.18 µM

O=C(Cn1ccnc1[N+](=O)[O-])NCc1ccccc1 [BENZNIDAZOLE]
IC50 (Trypanosoma cruzi): 2.31 µM

COc1cccc2c1C(=O)c1c(O)c3c(c(O)c1C2=O)C[C@@](O)(C(=O)CO)C[C@@H]3O[C@H]1C[C@H](N)[C@H](O)[C@H](C)O1 [DOXORUBICIN]
CC50 at 24 h [1]: 4.65 µM
